B1: tRNA (parent)
chain: GUUCCGUUGGCGUAAUGGUAACGCGUCUCCCUCCUAAGGAGAAGACUGCGGGUUCGAGUCCCGUACGGAACG

Fewer inactive variants are shown than the library holds.

The variants in this series derive from B1. As to the kind of experiment: yeast fitness relative to wild type (ratio to wild type); higher = fitter; tRNA-Arg(CCU), competitive growth, 37 C, YPD. In short, it runs like this:
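A pool of Saccharomyces cerevisiae strains, each with a tRNA-Arg(CCU) gene variant at the native genomic locus, was competed in YPD at 37°C for 24 hours across six parallel replicates. The variants had been chemically synthesised at a 3% per-site mutation rate over 69 sites, and gene amplicons before and after competition were read by 100-nucleotide paired-end sequencing. Darwinian fitness relative to wild type rested on changes in genotype frequencies. Genotypes required ≥ 100 starting reads, and estimates < 0.5 were set to 0.5.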
Take A15C C22A G25C U28A A36U A70G: the yeast fitness is ≤ 0.5. The figure for A15C C31A U59C A69G is ≤ 0.5; for A15C G44C it is 0.684; for A14U U47A G56A it is ≤ 0.5. As to A14U C31U G51A G63C, the yeast fitness is ≤ 0.5. Next, A15C A43U C49G: 0.515. The figure for A15C G25A C27A C33U C34A C61U is ≤ 0.5; for A14U U28A G51A it is ≤ 0.5; for A15C C27U C31A it is ≤ 0.5. The figure for A14U U35C C55A C60A is ≤ 0.5; for A15C G17A A36G G38C U59C it is ≤ 0.5; for A14U U35G C62G it is ≤ 0.5. With A14U G41C U59A C61A C66U G68C, the yeast fitness was ≤ 0.5. The figure for A15C G25C C29U U35C A43U A70U is ≤ 0.5; for A14U C55A A65C it is ≤ 0.5; for A14U G44C G51A G63A A70U it is ≤ 0.5. For the variant A14U G17C C24A C30G, the yeast fitness stood at 0.524.

On to A15C A20G G51A C55G, for which the yeast fitness was determined as 0.532. The figure for A14U G18C A69U is ≤ 0.5; for A15C G39A A65G A70U it is ≤ 0.5. Next, A15C C55U: 0.625; A15C C55G: 0.593; A15C C24U: 0.601. Next, A15C C24A: ≤ 0.5; A14U U35C C66G: ≤ 0.5. As to A14U U19A C24G U54A, the yeast fitness is ≤ 0.5.

In the case of A14U C33G A37G A40C C49G G67C, the yeast fitness is ≤ 0.5.

With A15C U16C G17C C49G, the yeast fitness was ≤ 0.5. A15C C46U C60U A65C: the yeast fitness was ≤ 0.5. Turning to A14U G23A C29G C46A C55G G68A, the yeast fitness is ≤ 0.5.

A15C C30G A42C G56A A57U G63A: the yeast fitness was ≤ 0.5. The figure for A15C A57G is 0.812; for A15C G17A U28A it is 0.675. Next, A14U U16A C33G: ≤ 0.5; A14U C34G: ≤ 0.5.

As to A15C G23C G39C G63A A69C, the yeast fitness was ≤ 0.5. Take A15C: the yeast fitness was 0.904.

As for A15C C31G C33G C55U, the yeast fitness was ≤ 0.5. Regarding A14U C61G, the yeast fitness was ≤ 0.5. On to A14U G58A C61U, for which the yeast fitness stood at 0.509. As for A14U G17A G23C C29U C34G A43G A45C U54G, the yeast fitness was ≤ 0.5. The figure for A14U G18A C24A C34A is 0.53. A15C U16A A45U G48C C61U: the yeast fitness is ≤ 0.5. Next, A15C U16C A37C C60A: ≤ 0.5; A15C A42G C49A G56C G67U: ≤ 0.5; A15C A36U C61A: ≤ 0.5. Take A15C G63C: the yeast fitness worked out at 0.616. The figure for A15C G63A is 0.61. The figure for A15C A43C G58A is ≤ 0.5. Regarding A15C C33G A42C A45C, the yeast fitness was ≤ 0.5. For A15C U19A, the yeast fitness was 0.817. A15C U19C A21G C34U: the yeast fitness is ≤ 0.5.

Regarding A15C A40U A70U, the yeast fitness was determined as 0.563. For the variant A15C G25C C29U U35C A43U A57C G58A, the yeast fitness was ≤ 0.5. Next, A15C U19C A37C G51A G67C: ≤ 0.5; A14U U26C C31U G68A: ≤ 0.5; A14U G44A G58C: ≤ 0.5.

On to A15C C49U U54C C55G U64C, for which the yeast fitness was ≤ 0.5.

As for A15C C27A U32G, the yeast fitness was 0.709.

For A15C A21G C22U A43U A57U, the yeast fitness was ≤ 0.5.

Take A15C A36U C55A A65U: the yeast fitness is ≤ 0.5. The figure for A15C C34G A37U C46G is ≤ 0.5; for A15C A20G C33A A36C U47A it is ≤ 0.5; for A14U U28A C33U it is 0.714. For A15C G67A, the yeast fitness was determined as 0.698. As for A15C G23C C31U A57C C66U, the yeast fitness is ≤ 0.5.

For the variant A15C A20C C55U, the yeast fitness was ≤ 0.5. As for A14U G23U, the yeast fitness is 0.59. Next, A15C A43C: 0.609; A14U U59A G67A: 0.578. Take A14U C30G: the yeast fitness stood at 0.516.

For A15C C30A G63A, the yeast fitness was ≤ 0.5. For the variant A14U U28A C46G, the yeast fitness was ≤ 0.5.

With A14U C29U A37U C66U, the yeast fitness is ≤ 0.5. The figure for A14U G44C G52A U59C U64G is 0.646; for A14U C34G A37C G50U C62U it is ≤ 0.5; for A15C C27G it is 0.571.

As to A14U G50C U53A A57U A65U, the yeast fitness is 0.687. The figure for A15C G17C C31A G44C A70G is ≤ 0.5; for A14U U26A C66A it is ≤ 0.5; for A15C C31U G38A G56C A70U it is 0.581.

A15C A21C C27G C62U: the yeast fitness was 0.534. The figure for A15C A37C U59C is 0.814; for A15C G17A A45C it is ≤ 0.5.

As to A15C C60U C66A, the yeast fitness was ≤ 0.5.

For the variant A15C C31U G48C A65C, the yeast fitness is ≤ 0.5. The figure for A15C C22U U54A is 0.636; for A15C A20G A65U A69G it is ≤ 0.5; for A15C A20G C61U C62U A69G it is 0.764. As to A15C C27G G48A C49G, the yeast fitness was ≤ 0.5. Regarding A15C A20G C31A U59C A69G, the yeast fitness was ≤ 0.5. Next, A14U G67A: 0.733; A14U G56A: 0.619. On to A15C C34A G63C, for which the yeast fitness was ≤ 0.5. Next, A14U G48A A70U: 0.661; A14U C30U C34U A45U: ≤ 0.5; A15C C31A A37U: ≤ 0.5. With A14U G18C G39C C49G C61U, the yeast fitness is ≤ 0.5.

As for A14U C49G A57U, the yeast fitness is ≤ 0.5. On to A15C A42G C49A, for which the yeast fitness was determined as 0.605. As for A15C C49U, the yeast fitness stood at 0.896. With A15C C49G, the yeast fitness was 0.652.

For the variant A14U U16C A21G C24U C46G C62U, the yeast fitness was ≤ 0.5.

Take A15C C31G C55A C66U: the yeast fitness was ≤ 0.5. In the case of A14U U16A C31G U47C G68C, the yeast fitness is ≤ 0.5. The figure for A15C C46U is 0.939; for A15C C46A it is 0.86. The figure for A14U U19G C30G is ≤ 0.5; for A15C U26C C62U it is ≤ 0.5. For A15C G38A A45G G52A C61G, the yeast fitness was 0.539. Next, A15C C27G G39C U47A: 0.689. Regarding A14U U19A C31U, the yeast fitness was ≤ 0.5.

Consider A14U C34G A43C A70U, for which the yeast fitness was ≤ 0.5.

Regarding A14U U59G A65U, the yeast fitness was found to be 0.547. With A15C U28A, the yeast fitness stood at 0.622. For A15C A40C U54C, the yeast fitness was ≤ 0.5.

For the variant A15C C29A C66U, the yeast fitness was ≤ 0.5. The figure for A15C A40C C49G is ≤ 0.5; for A15C G39A C46U it is 0.55.

Regarding A15C G17A C29A C30U C62G U64A, the yeast fitness was ≤ 0.5. As for A15C G17A G38C, the yeast fitness was ≤ 0.5. Consider A15C U26G U28C A37G G41A C49G C62U, for which the yeast fitness was ≤ 0.5. Consider A14U U19A A36C G58C A69U, for which the yeast fitness was 0.555. Regarding A15C C31A G50A, the yeast fitness is ≤ 0.5. The figure for A15C A36C G48A is 0.516.

Turning to A14U U32C A40C G67A, the yeast fitness stood at 0.529. On to A15C C30A A42C G56A A57U, for which the yeast fitness came out at 0.578.

A14U G39C: the yeast fitness was 0.507. Next, A15C A36G C49U G67U: 0.632; A15C U19A C24G C34G C46U C61A A70U: 0.639; A14U G17A C22U C33G G67U: 0.613. For A15C G18A A20U, the yeast fitness was ≤ 0.5. A15C C60A A70U: the yeast fitness was determined as 0.555. The figure for A14U C27U C66G is ≤ 0.5; for A14U U59C A70C it is ≤ 0.5. The figure for A15C G38C C49G G68C is ≤ 0.5. Next, A14U G48C: 0.714. In the case of A14U C29U A37U C46U U59G, the yeast fitness is ≤ 0.5. A15C C34G U35G A36U U59A: the yeast fitness was ≤ 0.5. For A15C A20C A65U, the yeast fitness is ≤ 0.5.

Consider A15C C46U U64C A70G, for which the yeast fitness was ≤ 0.5. Next, A14U C29G A57G U59G C62G C66U: ≤ 0.5; A14U U28A G56C G67U: ≤ 0.5.

Turning to A15C G41A G48C, the yeast fitness is 0.568.

As to A15C G23C C55A A65G, the yeast fitness is ≤ 0.5. The figure for A14U U54C C62U G68C is ≤ 0.5; for A15C G17C A36C G38C G48A it is ≤ 0.5; for A15C U19A G39A it is 0.519. Next, A15C U32A: 0.595; A15C A42G: 0.76; A15C C24G A37C C60U: ≤ 0.5.

A14U C30A G38A C55A A65C: the yeast fitness is ≤ 0.5. Regarding A15C U16A C31G C34U A69U, the yeast fitness is ≤ 0.5. With A14U C31G G38A, the yeast fitness is 0.657.

With A15C C29A C60G G68A, the yeast fitness worked out at 0.609. The figure for A15C A36C G48A G67A is 0.541; for A14U C29G U53C U54G it is 0.571; for A15C C31U G68C it is ≤ 0.5. Take A15C G52C U64A: the yeast fitness is ≤ 0.5. The figure for A15C A36G G56A C61U is ≤ 0.5. Next, A15C C33U U47G C49U G52C G68A: ≤ 0.5; A14U C24U U64C: ≤ 0.5. For A14U G23C C29G G51A G56U, the yeast fitness is ≤ 0.5. Take A15C U28A C34G C55A A57U U59C C60U: the yeast fitness was ≤ 0.5. The figure for A15C A21U C24U is ≤ 0.5; for A15C U16A G50A it is ≤ 0.5. Regarding A14U G41C C49U A65U, the yeast fitness is ≤ 0.5.

The values are drawn from the RNAGym collection of RNA variant scans (doi:10.1126/science.aae0568).
